Laboratory results taken from ChEMBL document CHEMBL1137180, “Synthesis and structure-activity relationship of a novel sulfone series of TNF-alpha converting enzyme inhibitors” (Bioorg Med Chem Lett, 2004).

Key:
[1] = test system: Caco-2; test: Permeability action in Caco-2 cells; format: functional, Homo sapiens
[2] = molecular target: Matrix metalloproteinase-9 (Homo sapiens, UniProt P14780); test: Inhibition of Matrix metalloprotease-9 (MMP-9)
In short: (§1)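 Inhibition is reported as Ki (nM) against each isolated MMP. Each value comes from a single determination, with no replicates.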

[3] = molecular target: Collagenase 3 (Homo sapiens, UniProt P45452); test: Inhibition of Matrix metalloprotease-13 (MMP-13); in short: as §1
[4] = molecular target: 72 kDa type IV collagenase (Homo sapiens, UniProt P08253); test: inhibition of Matrix metalloprotease-2 (MMP-2); in short: as §1
Chain of 72 kDa type IV collagenase (P08253 whole entry, the tested form may be a part): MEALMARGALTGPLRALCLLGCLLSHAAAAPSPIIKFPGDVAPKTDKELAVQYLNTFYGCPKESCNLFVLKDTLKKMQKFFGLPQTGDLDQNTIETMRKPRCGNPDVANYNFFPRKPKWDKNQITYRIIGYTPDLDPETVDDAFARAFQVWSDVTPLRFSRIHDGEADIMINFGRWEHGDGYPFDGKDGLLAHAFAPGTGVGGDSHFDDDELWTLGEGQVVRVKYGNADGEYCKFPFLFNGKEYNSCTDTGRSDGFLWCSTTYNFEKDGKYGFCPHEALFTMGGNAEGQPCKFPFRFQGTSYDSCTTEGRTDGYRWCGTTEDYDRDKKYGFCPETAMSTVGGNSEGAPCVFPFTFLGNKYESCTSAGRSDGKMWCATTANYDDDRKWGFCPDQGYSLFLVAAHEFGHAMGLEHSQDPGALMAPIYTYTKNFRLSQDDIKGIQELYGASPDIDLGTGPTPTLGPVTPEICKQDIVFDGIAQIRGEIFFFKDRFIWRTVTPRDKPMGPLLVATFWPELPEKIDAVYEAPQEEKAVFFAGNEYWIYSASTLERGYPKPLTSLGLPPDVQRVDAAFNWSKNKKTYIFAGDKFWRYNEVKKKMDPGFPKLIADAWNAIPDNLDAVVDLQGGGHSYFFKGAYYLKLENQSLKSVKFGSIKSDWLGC

[5] = molecular target: Disintegrin and metalloproteinase domain-containing protein 17 (Sus scrofa, UniProt O77636); test: Inhibition of porcine Tumor necrosis factor- alpha converting enzyme (TACE, ADAM17)
Chain of Disintegrin and metalloproteinase domain-containing protein 17 (Sus scrofa, UniProt O77636) (O77636 whole entry, the tested form may be a part): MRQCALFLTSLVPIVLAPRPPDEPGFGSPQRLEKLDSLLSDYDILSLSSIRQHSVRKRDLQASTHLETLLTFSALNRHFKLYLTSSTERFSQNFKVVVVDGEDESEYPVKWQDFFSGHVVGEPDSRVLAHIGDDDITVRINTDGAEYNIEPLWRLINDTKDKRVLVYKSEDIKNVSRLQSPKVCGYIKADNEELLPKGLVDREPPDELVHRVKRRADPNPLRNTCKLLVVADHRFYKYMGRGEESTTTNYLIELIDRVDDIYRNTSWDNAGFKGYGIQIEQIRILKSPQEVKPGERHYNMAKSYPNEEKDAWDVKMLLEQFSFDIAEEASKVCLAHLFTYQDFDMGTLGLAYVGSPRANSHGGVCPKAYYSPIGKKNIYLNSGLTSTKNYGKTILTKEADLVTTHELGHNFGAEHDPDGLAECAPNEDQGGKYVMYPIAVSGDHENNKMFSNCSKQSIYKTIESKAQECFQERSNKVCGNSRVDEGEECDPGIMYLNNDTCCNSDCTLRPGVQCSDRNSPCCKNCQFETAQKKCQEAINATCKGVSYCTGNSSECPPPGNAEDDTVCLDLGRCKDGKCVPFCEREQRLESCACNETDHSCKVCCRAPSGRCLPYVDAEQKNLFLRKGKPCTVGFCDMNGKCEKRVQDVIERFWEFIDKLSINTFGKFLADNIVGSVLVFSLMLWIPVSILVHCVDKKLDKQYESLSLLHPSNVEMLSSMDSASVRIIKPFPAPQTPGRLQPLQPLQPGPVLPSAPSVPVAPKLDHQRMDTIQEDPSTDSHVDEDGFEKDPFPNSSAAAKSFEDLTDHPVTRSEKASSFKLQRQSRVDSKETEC

[6] = molecular target: T1, Interstitial collagenase (Homo sapiens, UniProt P03956); test: Inhibition of Matrix metalloprotease-1 (MMP-1); in short: as §1
T1 sequence (P03956 whole entry): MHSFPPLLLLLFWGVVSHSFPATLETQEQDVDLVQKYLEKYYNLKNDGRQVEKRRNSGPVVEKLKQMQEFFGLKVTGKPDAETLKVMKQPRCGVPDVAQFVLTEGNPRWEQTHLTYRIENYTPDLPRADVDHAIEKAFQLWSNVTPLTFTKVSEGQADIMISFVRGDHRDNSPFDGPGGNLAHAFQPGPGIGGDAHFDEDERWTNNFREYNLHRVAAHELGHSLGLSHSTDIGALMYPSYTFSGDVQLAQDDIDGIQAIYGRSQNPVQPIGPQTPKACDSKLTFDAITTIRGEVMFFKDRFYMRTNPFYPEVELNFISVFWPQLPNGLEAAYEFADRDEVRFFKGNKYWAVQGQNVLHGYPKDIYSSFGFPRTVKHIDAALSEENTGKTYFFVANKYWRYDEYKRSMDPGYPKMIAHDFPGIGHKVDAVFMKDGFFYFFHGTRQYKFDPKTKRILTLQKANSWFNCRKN

[7] = test system: Mus musculus; test: Compound was tested for anti TNF-alpha activity using LPS mouse model at 5 mg/kg p.o.; format: functional; conditions: route oral
[8] = molecular target: Disintegrin and metalloproteinase domain-containing protein 17 (Homo sapiens, UniProt P78536); test: Effect on TNF-Alpha release in LPS-stimulated human whole blood assay; format: functional, tissue-based
Chain of Disintegrin and metalloproteinase domain-containing protein 17 (Homo sapiens, UniProt P78536) (P78536 whole entry, the tested form may be a part): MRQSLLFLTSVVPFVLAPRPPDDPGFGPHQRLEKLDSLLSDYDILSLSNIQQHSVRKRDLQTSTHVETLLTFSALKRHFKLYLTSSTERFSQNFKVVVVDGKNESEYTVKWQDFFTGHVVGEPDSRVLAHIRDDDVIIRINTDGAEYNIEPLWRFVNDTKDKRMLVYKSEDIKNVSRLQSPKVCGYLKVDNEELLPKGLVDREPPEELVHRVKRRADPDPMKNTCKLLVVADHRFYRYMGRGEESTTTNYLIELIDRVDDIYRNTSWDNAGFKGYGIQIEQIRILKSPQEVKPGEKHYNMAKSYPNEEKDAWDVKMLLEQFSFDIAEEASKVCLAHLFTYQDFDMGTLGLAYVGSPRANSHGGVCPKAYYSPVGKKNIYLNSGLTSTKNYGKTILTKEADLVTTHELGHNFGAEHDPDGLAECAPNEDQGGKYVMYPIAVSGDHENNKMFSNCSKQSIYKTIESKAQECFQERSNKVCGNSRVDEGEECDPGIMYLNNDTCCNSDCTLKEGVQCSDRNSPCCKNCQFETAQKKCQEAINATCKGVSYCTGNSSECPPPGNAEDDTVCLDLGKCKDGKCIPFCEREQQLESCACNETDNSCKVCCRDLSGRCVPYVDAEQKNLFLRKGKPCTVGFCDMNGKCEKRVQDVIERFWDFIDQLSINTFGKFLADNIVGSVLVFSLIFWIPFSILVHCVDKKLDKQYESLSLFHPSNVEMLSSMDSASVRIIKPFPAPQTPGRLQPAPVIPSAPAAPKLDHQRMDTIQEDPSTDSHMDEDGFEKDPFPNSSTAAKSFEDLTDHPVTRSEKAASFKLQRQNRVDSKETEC

Chain of Matrix metalloproteinase-9 (P14780 whole entry): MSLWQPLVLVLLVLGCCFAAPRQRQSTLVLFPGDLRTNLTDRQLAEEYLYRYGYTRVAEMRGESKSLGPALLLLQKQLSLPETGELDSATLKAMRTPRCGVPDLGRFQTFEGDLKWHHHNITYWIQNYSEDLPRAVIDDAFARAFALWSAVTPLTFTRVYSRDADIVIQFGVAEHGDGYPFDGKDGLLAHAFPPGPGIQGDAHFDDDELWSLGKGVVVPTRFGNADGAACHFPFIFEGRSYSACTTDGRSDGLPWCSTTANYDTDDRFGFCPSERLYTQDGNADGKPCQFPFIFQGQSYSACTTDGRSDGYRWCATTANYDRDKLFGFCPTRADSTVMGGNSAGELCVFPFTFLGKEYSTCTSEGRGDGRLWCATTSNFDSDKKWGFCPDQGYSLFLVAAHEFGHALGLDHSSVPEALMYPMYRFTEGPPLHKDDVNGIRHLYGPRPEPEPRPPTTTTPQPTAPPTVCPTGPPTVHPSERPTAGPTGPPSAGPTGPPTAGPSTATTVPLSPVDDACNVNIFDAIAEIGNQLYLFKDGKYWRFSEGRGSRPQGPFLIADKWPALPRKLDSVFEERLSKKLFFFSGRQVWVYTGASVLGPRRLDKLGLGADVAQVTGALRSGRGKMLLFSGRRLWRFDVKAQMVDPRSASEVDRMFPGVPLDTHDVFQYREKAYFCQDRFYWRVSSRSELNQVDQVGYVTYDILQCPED

Row | Structure (SMILES) | Ki [2] | Ki [3] | Ki [4] | Ki [6] | IC50 [8] | Caco-2 Papp [1] | IC50 [5] | inhibition in vivo at 5 mg/kg [7]
1 | Cc1cc(COc2ccc(S(=O)(=O)CC3(CC(=O)NO)CCCCC3)cc2)c2ccccc2n1 | > 2.1 µM | 1.21 µM | 1.4 µM | > 4.9 µM | 0.867 µM | 220 nm/s | < 0.001 µM | 59%
2 | Cc1cc(COc2ccc(S(=O)(=O)CC3(CC(=O)NO)CCOCC3)cc2)c2ccccc2n1 | > 2.1 µM | > 5 µM | > 3.3 µM | > 4.9 µM | 0.258 µM | – | < 0.001 µM | –
3 | Cc1cc(COc2ccc(S(=O)(=O)CC3(CC(=O)NO)CCNC3)cc2)c2ccccc2n1 (stereo not given) | > 2.1 µM | 3.27 µM | > 3.3 µM | > 4.9 µM | 0.076 µM | 1 nm/s | 0.0015 µM | 34%
4 | CCC(C)N1CCCCC1(CC(=O)NO)CS(=O)(=O)c1ccc(OCc2cc(C)nc3ccccc23)cc1 (stereo not given) | > 5 µM | – | > 3.3 µM | > 4.9 µM | – | – | < 0.048 µM | –
5 | Cc1cc(COc2ccc(S(=O)(=O)CC3(CC(=O)NO)CCCCN3)cc2)c2ccccc2n1 (stereo not given) | > 2.1 µM | 0.753 µM | > 3.3 µM | > 4.9 µM | 0.632 µM | 17 nm/s | < 0.001 µM | 50%
6 | Cc1cc(COc2ccc(S(=O)(=O)CC3(CC(=O)NO)COC3)cc2)c2ccccc2n1 | > 2.1 µM | > 5 µM | > 3.3 µM | > 4.9 µM | 0.595 µM | – | 0.001 µM | –
7 | CCCCCN1CCC(CC(=O)NO)(CS(=O)(=O)c2ccc(OCc3cc(C)nc4ccccc34)cc2)C1 (stereo not given) | > 2.1 µM | 1.76 µM | > 3.3 µM | > 4.9 µM | 0.418 µM | – | 0.0034 µM | 22%
8 | Cc1cc(COc2ccc(S(=O)(=O)CC3CCNCC3C(=O)NO)cc2)c2ccccc2n1 (stereo not given) | > 2.1 µM | > 5 µM | > 3.3 µM | > 4.9 µM | 0.25 µM | 1 nm/s | < 0.0015 µM | –
9 | Cc1cc(COc2ccc(S(=O)(=O)CC3(CC(=O)NO)CCCN3CC(C)C)cc2)c2ccccc2n1 (stereo not given) | > 2.1 µM | > 5 µM | 1.33 µM | > 4.9 µM | – | 7 nm/s | 0.02 µM | –
10 | Cc1cc(COc2ccc(S(=O)(=O)CC3(CC(=O)NO)CCN(CC(C)C)C3)cc2)c2ccccc2n1 (stereo not given) | > 2.1 µM | 0.603 µM | 2.17 µM | > 4.9 µM | 0.161 µM | 8 nm/s | 0.0026 µM | 22%
11 | Cc1cc(COc2ccc(S(=O)(=O)CC3(CC(=O)NO)CCCN(CC(C)C)C3)cc2)c2ccccc2n1 (stereo not given) | > 2.1 µM | > 5 µM | > 3.3 µM | > 4.9 µM | 2.5 µM | 7 nm/s | 0.0033 µM | 25%
12 | Cc1cc(COc2ccc(S(=O)(=O)CC3(CC(=O)NO)CCNCC3)cc2)c2ccccc2n1 | > 2.1 µM | > 5 µM | > 3.3 µM | > 4.9 µM | – | 1 nm/s | 0.014 µM | 57%
13 | Cc1cc(COc2ccc(S(=O)(=O)CC3(CC(=O)NO)CCCN(C(C)C)C3)cc2)c2ccccc2n1 (stereo not given) | > 2.1 µM | > 5 µM | > 3.3 µM | > 4.9 µM | 0.506 µM | 2 nm/s | 0.0027 µM | –
14 | Cc1cc(COc2ccc(S(=O)(=O)CC3(CC(=O)NO)CCCC3)cc2)c2ccccc2n1 | 1.51 µM | 0.804 µM | 1.57 µM | > 4.9 µM | 0.42 µM | 180 nm/s | < 0.0008 µM | –

More lines, main results first:

Row | Ki [2] | Ki [3] | Ki [4] | Ki [6] | IC50 [8] | Structure (SMILES) | Caco-2 Papp [1] | IC50 [5] | inhibition in vivo at 5 mg/kg [7]
15 | > 2.1 µM | > 5 µM | > 3.3 µM | > 4.9 µM | 0.403 µM | Cc1cc(COc2ccc(S(=O)(=O)CC3(CC(=O)NO)CCCN3)cc2)c2ccccc2n1 (stereo not given) | 4 nm/s | 0.001 µM | 19%
16 | > 2.1 µM | 2.61 µM | > 3.3 µM | > 4.9 µM | 0.102 µM | Cc1cc(COc2ccc(S(=O)(=O)CC3(CC(=O)NO)CCN(C)CC3)cc2)c2ccccc2n1 | 2 nm/s | < 0.002 µM | –
17 | > 2.1 µM | > 5 µM | > 3.3 µM | > 4.9 µM | 0.109 µM | Cc1cc(COc2ccc(S(=O)(=O)CC3(CC(=O)NO)CCN(C)C3)cc2)c2ccccc2n1 (stereo not given) | 3 nm/s | 0.0032 µM | 28%
18 | > 2.1 µM | > 5 µM | > 3.3 µM | > 4.9 µM | 0.51 µM | Cc1cc(COc2ccc(S(=O)(=O)CC3CCN(C)CC3C(=O)NO)cc2)c2ccccc2n1 (stereo not given) | 2 nm/s | 0.0065 µM | –
19 | 2.1 µM | 0.653 µM | 1.33 µM | > 4.9 µM | 0.077 µM | Cc1cc(COc2ccc(S(=O)(=O)CC3(CC(=O)NO)CCN(C(C)C)C3)cc2)c2ccccc2n1 (stereo not given) | 2 nm/s | 0.0016 µM | 37%
20 | > 2.1 µM | 3.27 µM | > 3.3 µM | > 4.9 µM | > 3 µM | Cc1cc(COc2ccc(S(=O)(=O)CC3(CC(=O)NO)CCCN3C)cc2)c2ccccc2n1 (stereo not given) | 16 nm/s | 0.0029 µM | –
21 | > 2.1 µM | > 5 µM | > 3.3 µM | > 4.9 µM | – | CC(=O)N1CCCC1(CC(=O)NO)CS(=O)(=O)c1ccc(OCc2cc(C)nc3ccccc23)cc1 (stereo not given) | 6 nm/s | 0.66 µM | –
22 | > 2.1 µM | > 5 µM | > 3.3 µM | > 4.9 µM | > 3 µM | Cc1cc(COc2ccc(S(=O)(=O)CC3(CC(=O)NO)CCCCN3C)cc2)c2ccccc2n1 (stereo not given) | 51 nm/s | 0.0051 µM | –
23 | > 2.1 µM | > 5 µM | > 3.3 µM | > 4.9 µM | > 1 µM | Cc1cc(COc2ccc(S(=O)(=O)CC3CCN(C(C)C)CC3C(=O)NO)cc2)c2ccccc2n1 (stereo not given) | 6.5 nm/s | < 0.011 µM | –
24 | > 2.1 µM | 0.754 µM | > 3.3 µM | > 4.9 µM | 0.24 µM | Cc1cc(COc2ccc(S(=O)(=O)CC3NCCCC3C(=O)NO)cc2)c2ccccc2n1 (stereo not given) | 1 nm/s | < 0.001 µM | –
25 | > 2.1 µM | 3.87 µM | > 3.3 µM | > 4.9 µM | 0.208 µM | Cc1cc(COc2ccc(S(=O)(=O)CC3(CC(=O)NO)CCCN(C)C3)cc2)c2ccccc2n1 (stereo not given) | 2 nm/s | 0.0036 µM | 49%
26 | > 2.1 µM | > 5 µM | > 3.3 µM | > 4.9 µM | 0.19 µM | Cc1cc(COc2ccc(S(=O)(=O)CC3CN(C)CCC3C(=O)NO)cc2)c2ccccc2n1 (stereo not given) | 1 nm/s | < 0.0019 µM | –
27 | > 2.1 µM | > 5 µM | > 3.3 µM | > 4.9 µM | > 3 µM | Cc1cc(COc2ccc(S(=O)(=O)CC3C(C(=O)NO)CCCN3C)cc2)c2ccccc2n1 (stereo not given) | – | < 0.0011 µM | –
